This is an account of results in ChEMBL document CHEMBL4819088, “Synthesis and in vivo screening of isosteviol derivatives as new cardioprotective agents” (2021).

For experiment [1], the species on record is Danio rerio. Description: Prevention of doxorubicin-induced Zebrafish mortality assessed as survival rate at 40 uM incubated for 48 hrs by inverted fluorescence microscopy (reference value: 52%). The format is functional.
For experiment [2], the species on record is Danio rerio. Description: Prevention of doxorubicin-induced Zebrafish mortality assessed as increase in survival rate incubated for 48 hrs by inverted fluorescence microscopy. Type of experiment: functional, organism-based. The following applies: dose 5-40 µM. In outline:
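Wild-type embryos, 24 hpf, 20 per well in 1 mL egg water, exposed to DOX (100 μM) with or without test compound (5, 15, 40 μM) for 48 h. Survival scored at 96 hpf by inverted fluorescence microscopy; no motion on touch, or loss of atrial and ventricular contractility, counted as dead. Mean ± S.D., n = 4.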

Experiment [3] relates to Danio rerio. Description: Cardioprotective activity in (cmlc2:GFP) transgenic Zebrafish assessed as reduction in doxorubicin-induced cardiac edema measured after 48 hrs. Type of experiment: functional, organism-based.
Experiment [4] is filed under the species Danio rerio. Description: Cardioprotective activity in (cmlc2:GFP) transgenic Zebrafish assessed as prevention of doxorubicin-induced heart shape change measured after 48 hrs. The format is functional, organism-based.
For experiment [5], the species on record is Danio rerio. Put plainly: Cardioprotective activity in (cmlc2:GFP) transgenic Zebrafish assessed as reduction in doxorubicin-induced cardiac impairment measured after 48 hrs. Type of experiment: functional, organism-based. In outline: (§1)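 Tg(cmlc2:GFP) embryos, 24 hpf, 20 per well, exposed to DOX (80 μM) with or without test compound at its optimum concentration for 48 h. At 72 hpf, heart rate, fractional shortening, stroke volume and cardiac output were derived from fluorescence imaging of atrium and ventricle. Mean ± S.D., n = 4.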

Experiment [6] is filed under the species Danio rerio. Description: Cardioprotective activity against doxorubicin-induced (cmlc2:GFP) transgenic Zebrafish assessed as protection of heart measured after 48 hrs. The format is functional, organism-based. The following applies: dose 20-60 µM. In outline:
as §1

The species named for experiment [7] is Danio rerio. Put plainly: Cardioprotective activity against doxorubicin-induced (cmlc2:GFP) transgenic Zebrafish assessed as protection of heart function loss measured after 48 hrs. Type of experiment: functional, organism-based. The settings on record: dose 20-60 µM. The procedure, abridged: as §1
Experiment [8] is filed under the species Danio rerio. Description: Cardioprotective activity against Zebrafish assessed as reduction in doxorubicin-induced increase in Cardiac troponin T mRNA level by qRT-PCR analysis. The format is functional, organism-based. The following applies: dose 20-40 µM. In outline:
(§2)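 Zebrafish embryos, either controls or exposed to doxorubicin with or without test compound. ANP and cTnT mRNA levels measured relative to control. Mean ± S.D., n = 4.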
Background: Real-time PCR tracks product formation cycle by cycle.

For experiment [9], the species on record is Danio rerio. Put plainly: Cardioprotective activity against Zebrafish assessed as reduction in doxorubicin-induced increase in natriuretic peptide mRNA level by qRT-PCR analysis. The format is functional, organism-based. The settings on record: dose 20-40 µM. The procedure, abridged: as §2
Experiment [10] has as its system H9c2. Put plainly: Cardioprotective activity against doxorubicin-induced rat H9c2 cells assessed as protection of cell damage measured after 48 hrs by CCK8 assay. The format is functional, cell-based. The settings on record: dose 0.5-12.5 µM. In outline:
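H9c2 cells grown in DMEM with 10% FBS and penicillin/streptomycin at 37 °C, 5% CO2, used at 70% confluence. Exposed to DOX (10 μM) with or without test compound (0.5–12.5 μM) for 48 h. CCK-8 (0.5 mg/mL) then added for 4 h to read viability.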
In general terms: Tetrazolium assays rely on reduction of a dye to a coloured formazan, in cell work by metabolically active cells.

For experiment [11], the system named is H9c2. Description: Cardioprotective activity against rat H9c2 cells assessed as inhibition of doxorubicin-induced ROS production preincubated for 48 hrs followed by loading with DCFDA dye for 40 mins by DCF-DA probe based fluorescence assay. The following applies: dose 1-10 µM. Type of experiment: functional, cell-based. In outline:
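H9c2 cells exposed for 48 h with or without test compound, then loaded with DCFH-DA (5 μM final, in DMEM) for 40 min at 37 °C. Cells washed three times with PBS; DCF fluorescence read by confocal microscopy as the ROS level. Mean ± S.D., n = 3.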

For experiment [12], the system named is H9c2. Put plainly: Cardioprotective activity against rat H9c2 cells assessed as inhibition of doxorubicin-induced mitochondrial membrane potential loss incubated for 48 hrs by JC1 staining based confocal microscopy. The following applies: dose 1-10 µM.

As to `COc1ccc(C(=O)OC[C@@H]2C(=O)[C@@]3(C)CC[C@H]4[C@]5(C)CCC[C@@](C)(N)[C@H]5CC[C@@]24C3)c(OC)c1OC`, the Activity is 98% in the experiment filed under Danio rerio [1]; “Dose-Dependent Effect” in the experiment listed under Danio rerio [2]; “Dose-Dependent Effect” with Danio rerio [3]; “Dose-Dependent Effect” in the experiment filed under Danio rerio [4]; “Dose-Dependent Effect” in the experiment listed under Danio rerio [5]; “Dose-Dependent Effect” in the experiment listed under Danio rerio [6]. Also, the Activity entry in the experiment listed under Danio rerio [7], in the experiment listed under Danio rerio [8], in the experiment filed under Danio rerio [9], in the experiment on H9c2 [10], with H9c2 [11] and in the experiment with H9c2 [12] was “Dose-Dependent Effect” each time.
